Active and inactive are the calls of the source. The rule behind the calls is not given here.
What was measured:
U-251 [1] = assay: Cytotoxicity against human U251 cells after 72 hrs by MTS assay; format: functional, cell-based; conditions: U-251, 72 h
Procedure, shortened: (§1)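 Monolayer cultures kept at 37 °C, 5% CO2, humidified, grown to 75–90% confluence; U87 and U251 maintained in DMEM with 10% FBS. Seeded at 2,500 cells/well and left about 6 h, then drug-containing medium added at various concentrations for 72 h. Viable cells read by MTS colorimetry at 490 nm. Triplicate, two separate occasions; IC50 from best-fit sigmoidal dose–response curves.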

MRC5 [2] = assay: Cytotoxicity against human MRC5 cells after 72 hrs by MTS assay; format: cell-based; conditions: MRC5, 72 h
[3] = Cytotoxicity against human U87 cells after 72 hrs by MTS assay; format: functional, cell-based, U-87MG ATCC; conditions: U-87 MG; procedure, shortened: as §1
[4] = Cytotoxicity against human MDA1986 cells after 72 hrs by MTS assay; format: functional, cell-based; conditions: MDA1986, 72 h; procedure, shortened: as §1
MRC5 [5] = assay: Selectivity index, ratio of IC50 for human MRC5 cells to IC50 for human U87 cells; format: functional
Procedure, shortened: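 MTS viability assay. MRC-5 fibroblasts and U87 glioblastoma cells were seeded at 2,500 cells/well and left about 6 h. Drug-containing media at a range of concentrations was then added, with 72 h further incubation at 37 °C in 5% CO2. Absorbance was read at 490 nm, in triplicate on two occasions. IC50s came from sigmoidal dose-response fits, and the index is the MRC-5/U87 IC50 ratio.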

U-251 [6] = assay: Increase in HSP70 expression in human U251 cells at 5 uM incubated for 24 hrs in presence of N-acetylcysteine by Western blotting method; format: functional, cell-based
U-251 [7] = assay: Increase in HSP32 expression in human U251 cells incubated for 24 hrs by Western blotting method; format: functional, cell-based
Procedure, shortened: (§2)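 U251 glioblastoma cells plated to stay subconfluent at harvest, grown overnight, then exposed to 0, 0.1, 0.5, 1 and 5 μM of each withanolide for 24 h. Lysates quantified, run on SDS-PAGE, transferred to nitrocellulose and immunoblotted for total HSP32 and HSP70. β-actin served as the loading control.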

U-251 [8] = assay: Increase in HSP32 expression in human U251 cells incubated for 24 hrs in presence of N-acetylcysteine by Western blotting method; format: functional, cell-based
U-251 [9] = assay: Increase in HSP70 expression in human U251 cells at 5 uM incubated for 24 hrs by Western blotting method; format: functional, cell-based; procedure, shortened: as §2

Row | Compound | IC50 (U-251 [1]) | IC50 (MRC5 [2]) | IC50 [3] | IC50 [4] | Ratio IC50 (MRC5 [5]) | Activity (U-251 [6]) | Activity (U-251 [7]) | Activity (U-251 [8]) | Activity (U-251 [9])
1 | CC1=C(CO)C(=O)O[C@@H]([C@@H](C)[C@H]2CC[C@H]3[C@@H]4C[C@H]5O[C@]56[C@@H](O)C=CC(=O)[C@]6(C)[C@H]4CC[C@]23C)C1 [WITHAFERIN A] | 690 nM | 0.2 µM | 1100 nM | 800 nM | 0.19 |  |  |  | 
2 | C=C1C(=O)O[C@@H]2C[C@]1(C)OC[C@H]2[C@H]1CC[C@H]2[C@@H]3C[C@H]4O[C@]45CC=CC(=O)[C@]5(C)[C@H]3CC[C@]12C [WITHAMETELIN F] | 1400 nM | 3.3 µM | 560 nM | 1500 nM | 6 | inactive | Dose-dependent effect | inactive | Active
3 | C=C1C(=O)O[C@@H]2C[C@]1(C)OC[C@H]2[C@H]1CC[C@H]2[C@@H]3CC=C4CC=CC(=O)[C@]4(C)[C@H]3C[C@@H](O)[C@]12C [WITHAMETELIN L] | 1300 nM | 4.2 µM | 570 nM | 2300 nM | 7.4 | inactive | Dose-dependent effect | inactive | Active
4 | C=C1C(=O)O[C@@H]2C[C@]1(C)OC[C@H]2[C@H]1CC[C@H]2[C@@H]3C[C@@H](O)[C@@]4(O)CC=CC(=O)[C@]4(C)[C@H]3CC[C@]12C [WITHAMETELIN O] | 2800 nM | 4.6 µM | 1100 nM | 3000 nM | 4.1 |  | Dose-dependent effect | inactive | 
5 | C=C1C(=O)O[C@@H]2C[C@]1(C)OC[C@H]2[C@H]1CC[C@H]2[C@@H]3CC=C4CC=CC(=O)[C@]4(C)[C@H]3CC[C@]12C [WITHAMETELIN] | 2200 nM | 5.1 µM | 1000 nM | 2700 nM | 5.1 | inactive | Dose-dependent effect | inactive | Active
6 | C=C1C(=O)O[C@@H]2C[C@@]1(C)OC[C@H]2[C@H]1CC[C@H]2[C@@H]3C[C@@H](O)[C@@]45C[C@H]4CC(=O)[C@]5(C)[C@H]3CC[C@]12C [WITHAWRIGHTOLIDE] | 3600 nM | 5.6 µM | 1500 nM | 3100 nM | 3.8 |  | Dose-dependent effect | inactive | 
